Measured values reported in ChEMBL document CHEMBL4118027, “Preussilides A-F, Bicyclic Polyketides from the Endophytic Fungus Preussia similis with Antiproliferative Activity” (J Nat Prod, 2017).
pIC50: −log10 of the molar value. In brackets after ≈: the same amount, converted by molar mass. Activity calls are given as the source filed them. The rule behind the calls is not given here.

How the values were obtained:
Candida albicans = assay: Antifungal activity against Candida albicans DSM 1665 by serial dilution method; assay type: functional, organism-based
Aspergillus fumigatus = assay: Antifungal activity against Aspergillus fumigatus DSM 819 by serial dilution method; assay type: functional
PC-3 = assay: Cytotoxicity against human PC3 cells assessed as reduction in cell viability after 5 days by MTT assay; assay type: functional, cell-based; details: PC-3, 120 h
Outline: (§1)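 MTT viability assay run over 5 days on a panel of eight lines (L929, KB3.1, A431, A549, SKOV-3, PC-3, MCF-7, U2OS). IC50 values were derived.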

U2OS [1] = assay: Induction of apoptosis in human U2OS cells assessed as caspase-3/7 cleavage at 5 ug/ml after 18 hrs by caspase-3/7 green reagent based flow cytometry (reference value: 8.04%)
Pseudomonas aeruginosa = assay: Antibacterial activity against Pseudomonas aeruginosa PA14 by serial dilution method; assay type: functional, organism-based
U2OS [2] = assay: Induction of apoptosis in human U2OS cells assessed as caspase-3/7 cleavage at 10 ug/ml after 18 hrs by caspase-3/7 green reagent based flow cytometry (reference value: 8.04%)
Yamadazyma tenuis = assay: Antifungal activity against Candida tenuis MUCL 29892 by serial dilution method; assay type: functional, organism-based
U2OS [3] = assay: Ratio of compound effect for induction of multipolar and duplicated spindle formation to compound effect for cytotoxicity for human U2OS cells; assay type: functional
Outline: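 Spindle arm: U2OS in DMEM (4.5 g/L glucose, 10% FBS) at 37 °C, 7% CO2, on fibronectin-coated coverslips, adhered 16 h. Treated 24 h at 0.25–10 μg/mL (diluted from 1 mg/mL DMSO stock) with a DMSO control, PFA-fixed, and anti-α-tubulin immunostained to score mitotic spindles. Cytotoxicity arm: 5-day MTT. Ratio compares spindle-inducing concentration with cytotoxic concentration.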

SK-OV-3 = assay: Cytotoxicity against human SKOV3 cells assessed as reduction in cell viability after 5 days by MTT assay; assay type: functional, cell-based; details: SK-OV-3, 120 h; outline: as §1
U2OS [4] = assay: Cell cycle arrest in human U2OS cells assessed as accumulation at G1 phase at 10 ug/ml after 18 hrs by propidium iodide staining based flow cytometry (reference value: 50.1%); assay type: functional
Outline: (§2)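 U2OS were seeded at 7 × 10^5/well in six-well plates and exposed to 5 or 10 μg/mL for 18 h after spreading, with untreated and DMSO mock controls. Cells were trypsinized, fixed in 2% PFA/PBS, then in ice-cold methanol 30 min. Staining: anti-tubulin/anti-lamin antibodies plus RNase A and propidium iodide. Flow cytometry assigned G1, S, G2-M and sub-G1 by DNA content.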

U2OS [5] = assay: Induction of apoptosis in human U2OS cells assessed as lamin fragmentation up to 10 ug/ml after 18 hrs by flow cytometry; assay type: functional, cell-based; outline: as §2
U2OS [6] = assay: Cell cycle arrest in human U2OS cells assessed as accumulation at G2/M phase at 10 ug/ml after 18 hrs by propidium iodide staining based flow cytometry (reference value: 24.3%); assay type: functional; outline: as §2
U2OS [7] = assay: Induction of nuclear fragmentation in human U2OS cells at 0.25 to 5 ug/ml after 24 hrs by DAPI staining based immunofluorescence microscopic method; assay type: functional, cell-based
U2OS [8] = assay: Cell cycle arrest in human U2OS cells assessed as accumulation at G2/M phase at 5 ug/ml after 18 hrs by propidium iodide staining based flow cytometry (reference value: 24.3%); assay type: functional; outline: as §2
Mucor plumbeus = assay: Antifungal activity against Mucor plumbeus MUCL 49355 by serial dilution method; assay type: functional
U2OS [9] = assay: Induction of morphological changes in human U2OS cells assessed as multipolar and duplicated spindle formation at 0.25 to 5 ug/ml after 24 hrs by DAPI staining based immunofluorescence microscopic method; assay type: functional, cell-based
Outline: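 U2OS in DMEM (4.5 g/L glucose, 10% FBS), 37 °C, 7% CO2, seeded 3 × 10^4/well on fibronectin-coated coverslips and adhered 16 h. Treated 24 h at 0.25, 0.5, 2.5, 5 or 10 μg/mL (diluted from 1 mg/mL DMSO stock), DMSO control. Fixed in 4% PFA/PBS 20 min; anti-α-tubulin (DM1A), phalloidin-Alexa 488 and DNA stain; immunofluorescence imaging.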

Rhodotorula glutinis = assay: Antifungal activity against Rhodotorula glutinis DSM 10134 by serial dilution method; assay type: functional, organism-based
Micrococcus luteus = assay: Antibacterial activity against Micrococcus luteus DSM 1790 by serial dilution method; assay type: functional, organism-based
Sclerotinia sclerotiorum = assay: Antifungal activity against Sclerotinia sclerotiorum DSM 1946 at 100 ug/disk after 5 days by disk diffusion assay; assay type: functional; details: DSM 1946, 120 h, read-out: IZ
Outline: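 Disk diffusion on YMG medium seeded with a mycelial suspension of the non-sporulating test fungus. Paper disks carried […] compound. Nystatin at 20 μg/disk was the positive control. Inhibition zone diameter (mm) was read after 5 days.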

Bacillus subtilis = assay: Antibacterial activity against Bacillus subtilis DSM 10 by serial dilution method; assay type: functional, organism-based
U2OS [10] = assay: Cell cycle arrest in human U2OS cells assessed as accumulation at sub-G1 phase at 5 ug/ml after 18 hrs by propidium iodide staining based flow cytometry (reference value: 0.19%); assay type: functional; outline: as §2
[11] = tested on: Schizosaccharomyces pombe; assay: Antifungal activity against Schizosaccharomyces pombe DSM 70572 by serial dilution method; assay type: functional, organism-based
Mucor hiemalis = assay: Antifungal activity against Mucor hiemalis DSM 2656 by serial dilution method; assay type: functional, organism-based
[12] = tested on: Mycolicibacterium smegmatis; assay: Antibacterial activity against Mycobacterium smegmatis ATCC 700084 by serial dilution method; assay type: functional, organism-based
KB 3-1 = assay: Cytotoxicity against human KB3-1 cells assessed as reduction in cell viability after 5 days by MTT assay; assay type: functional, cell-based; details: KB 3-1, 120 h; outline: as §1
U2OS [13] = assay: Cell cycle arrest in human U2OS cells assessed as accumulation at S phase at 10 ug/ml after 18 hrs by propidium iodide staining based flow cytometry (reference value: 19%); assay type: functional; outline: as §2
L929 [14] = assay: Cytotoxicity against mouse L929 cells assessed as reduction in cell viability after 5 days by MTT assay; assay type: functional, cell-based; details: L929, 120 h; outline: as §1
Wickerhamomyces anomalus = assay: Antifungal activity against Pichia anomala DSM 6766 by serial dilution method; assay type: functional, organism-based
L929 [15] = assay: Induction of nuclear fragmentation in mouse L929 cells at cytotoxic IC50 by DAPI staining based microscopic method; assay type: functional, cell-based
Caenorhabditis elegans = assay: Nematicidal activity against Caenorhabditis elegans up to 100 ug/ml; assay type: functional, organism-based
Lepidium sativum = assay: Phytotoxicity against Lepidium sativum assessed as inhibition of seedling germination at 100 ug/disk; assay type: functional, organism-based
MCF7 = assay: Cytotoxicity against human MCF7 cells assessed as reduction in cell viability after 5 days by MTT assay; assay type: functional, cell-based; details: MCF7, 120 h; outline: as §1
U2OS [16] = assay: Induction of apoptosis in human U2OS cells assessed as tubulin fragmentation up to 10 ug/ml after 18 hrs by flow cytometry; assay type: functional, cell-based; outline: as §2
A549 = assay: Cytotoxicity against human A549 cells assessed as reduction in cell viability after 5 days by MTT assay; assay type: functional, cell-based; details: A549, 120 h; outline: as §1
U2OS [17] = assay: Induction of morphological changes in human U2OS cells at 0.25 to 5 ug/ml after 24 hrs by DAPI staining based immunofluorescence microscopic method

CC(=O)CC1=C(C)C=C2C[C@@H](C)C(=O)[C@@H](C)[C@@H]2[C@H]1/C=C(C)/C=C(C)/C=C/C(=O)O
Activity (Candida albicans): inactive
MIC (Aspergillus fumigatus): 8.3 mg/L (≈ 20.9 µM)
pIC50 (PC-3): 4.74
Activity (U2OS [1]): 3.45%
Activity (Pseudomonas aeruginosa): inactive
Activity (U2OS [2]): 5.72%
Activity (Yamadazyma tenuis): inactive
Ratio (U2OS [3]): 10 - 20
pIC50 (SK-OV-3): 4.81
Activity (U2OS [4]): 50.7%
Activity (U2OS [5]): Active
Activity (U2OS [6]): 10.8%
Activity (U2OS [7]): Active
Activity (U2OS [8]): 19.1%
MIC (Mucor plumbeus): 37.5 mg/L (≈ 94.6 µM)
Activity (U2OS [9]): Active
Activity (Rhodotorula glutinis): inactive
Activity (Micrococcus luteus): inactive
zone of inhibition at 100 µg/disc (Sclerotinia sclerotiorum): 29 mm
Activity (Bacillus subtilis): inactive
Activity (U2OS [10]): 1.14%
Activity [11]: inactive
Activity (Mucor hiemalis): inactive
Activity [12]: inactive
pIC50 (KB 3-1): 5.60
Activity (U2OS [13]): 9.62%
pIC50 (L929 [14]): 5.04
Activity (Wickerhamomyces anomalus): inactive
Activity (L929 [15]): Active
Activity (Caenorhabditis elegans): inactive
Activity (Lepidium sativum): inactive
pIC50 (MCF7): 5.14
Activity (U2OS [16]): Active
pIC50 (A549): 4.64
Activity (U2OS [17]): Active
